Assay results reported in ChEMBL document CHEMBL4177770, “Discovery of MK-6169, a Potent Pan-Genotype Hepatitis C Virus NS5A Inhibitor with Optimized Activity against Common Resistance-Associated Substitutions” (J Med Chem, 2018).

Experiments:
[1] = target: T1, Nonstructural protein 5A (Hepatitis C virus) (UniProt Q5L478); experiment: Inhibition of NS5A in HCV genotype 1a infected in HuH7 replicon cells assessed as decrease in viral replication after 3 days by RT-PCR method; assay type: cell-based; details: Hepatitis C virus subtype 1a
T1 sequence (whole entry): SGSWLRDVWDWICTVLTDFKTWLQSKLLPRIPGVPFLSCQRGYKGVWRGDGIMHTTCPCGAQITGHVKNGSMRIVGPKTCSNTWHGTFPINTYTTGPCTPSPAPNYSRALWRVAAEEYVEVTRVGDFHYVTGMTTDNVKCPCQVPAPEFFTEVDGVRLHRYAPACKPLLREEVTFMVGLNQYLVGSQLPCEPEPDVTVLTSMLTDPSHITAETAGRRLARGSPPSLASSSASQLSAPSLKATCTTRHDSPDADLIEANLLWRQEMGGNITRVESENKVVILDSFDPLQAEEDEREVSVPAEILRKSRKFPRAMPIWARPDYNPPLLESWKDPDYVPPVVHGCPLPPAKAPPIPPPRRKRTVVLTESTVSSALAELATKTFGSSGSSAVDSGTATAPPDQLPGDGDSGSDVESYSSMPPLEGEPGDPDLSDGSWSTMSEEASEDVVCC

[2] = target: T1, Nonstructural protein 5A (Hepatitis C virus); experiment: Inhibition of NS5A in HCV genotype 3a infected in HuH7 replicon cells assessed as decrease in viral replication after 3 days by RT-PCR method; assay type: cell-based; details: Hepatitis C virus subtype 3a
[3] = target: T1, Nonstructural protein 5A (Hepatitis C virus); experiment: Inhibition of NS5A in HCV genotype 4a infected in HuH7 replicon cells assessed as decrease in viral replication after 3 days by RT-PCR method; assay type: cell-based; details: Hepatitis C virus subtype 4a
[4] = MRT in Wistar Han rat at 10 mg/kg, po by LC/MS method; assay type: ADME, organism-based; details: in vivo
Outline: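 Male Wistar Han rats, two per dosing group, dosed orally at 10 mg/kg in 10% TWEEN. Plasma was separated from collected blood by centrifugation and analysed by LC/MS.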

[5] = Drug level in Wistar Han rat at 300 mg/kg, po measured at 24 hrs by LC/MS method; assay type: ADME, organism-based; details: in vivo, read-out: Drug uptake
Outline: (§1)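 Single rising oral dose study in fed male Wistar Han rats, dosed PO in 10% TWEEN at the indicated doses. Plasma was obtained by centrifuging the blood, and compound levels were determined by LC/MS.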

[6] = MRT in Wistar Han rat at 300 mg/kg, po by LC/MS method; assay type: ADME, organism-based; details: in vivo; outline: as §1
[7] = system: NS3 (Hepatitis C virus), A3EZJ3 [R155K,V36M]; experiment: Inhibition of NS3 R155K/V36M double mutant in HCV genotype 1a infected in HuH7 replicon cells assessed as decrease in viral replication after 3 days by RT-PCR method; assay type: cell-based; details: Hepatitis C virus subtype 1a
[8] = target: T1, Nonstructural protein 5A (Hepatitis C virus); experiment: Inhibition of NS5A R81S mutant in HCV genotype 1a infected in HuH7 replicon cells assessed as decrease in viral replication after 3 days by RT-PCR method; assay type: cell-based; details: Hepatitis C virus subtype 1a
[9] = system: Hepatitis C virus subtype 1a; experiment: Resistance ratio of EC90 for NS5A K24R mutant in HCV genotype 1a infected in HuH7 replicon cells to EC90 for NS5A in HCV genotype 1a infected in HuH7 replicon cells; assay type: cell-based
[10] = system: Hepatitis C virus subtype 1a; experiment: Resistance ratio of EC90 for NS5A L31M/Y93C double mutant in HCV genotype 1a infected in HuH7 replicon cells to EC90 for NS5A in HCV genotype 1a infected in HuH7 replicon cells; assay type: cell-based
[11] = system: Hepatitis C virus subtype 1a; experiment: Resistance ratio of EC90 for NS5A M28K mutant in HCV genotype 1a infected in HuH7 replicon cells to EC90 for NS5A in HCV genotype 1a infected in HuH7 replicon cells; assay type: cell-based
[12] = system: Hepatitis C virus subtype 1a; experiment: Resistance ratio of EC90 for NS5A Q30R mutant in HCV genotype 1a infected in HuH7 replicon cells to EC90 for NS5A in HCV genotype 1a infected in HuH7 replicon cells; assay type: cell-based
[13] = system: Hepatitis C virus subtype 1a; experiment: Resistance ratio of EC90 for NS5A Y93N mutant in HCV genotype 1a infected in HuH7 replicon cells to EC90 for NS5A in HCV genotype 1a infected in HuH7 replicon cells; assay type: cell-based
[14] = system: NS3 (Hepatitis C virus), A3EZJ3 [A156T]; experiment: Inhibition of NS3 A156T mutant in HCV genotype 1b infected in HuH7 replicon cells assessed as decrease in viral replication after 3 days by RT-PCR method; assay type: cell-based; details: Hepatitis C virus subtype 1b
[15] = target: T1, Nonstructural protein 5A (Hepatitis C virus); experiment: Inhibition of NS5A D168Y mutant in HCV genotype 1b infected in HuH7 replicon cells assessed as decrease in viral replication after 3 days by RT-PCR method; assay type: cell-based; details: Hepatitis C virus subtype 1b
[16] = Resistance ratio of EC90 for NS3 A156T mutant in HCV genotype 1b infected in HuH7 replicon cells to EC90 for NS5A in HCV genotype 1a infected in HuH7 replicon cells; assay type: cell-based
[17] = Resistance ratio of EC90 for NS5A L31V mutant in HCV genotype 1b infected in HuH7 replicon cells to EC90 for NS5A in HCV genotype 1a infected in HuH7 replicon cells; assay type: cell-based
[18] = Resistance ratio of EC90 for NS5A F28L mutant in HCV genotype 2a infected in HuH7 replicon cells to EC90 for NS5A in HCV genotype 1a infected in HuH7 replicon cells; assay type: cell-based
[19] = target: T1, Nonstructural protein 5A (Hepatitis C virus); experiment: Inhibition of NS5A M31V mutant in HCV genotype 2b infected in HuH7 replicon cells assessed as decrease in viral replication after 3 days by RT-PCR method; assay type: cell-based; details: Hepatitis C virus subtype 2b
[20] = target: T1, Nonstructural protein 5A (Hepatitis C virus); experiment: Inhibition of NS5A L31F mutant in HCV genotype 3a infected in HuH7 replicon cells assessed as decrease in viral replication after 3 days by RT-PCR method; assay type: cell-based; details: Hepatitis C virus subtype 3a
[21] = target: T1, Nonstructural protein 5A (Hepatitis C virus); experiment: Inhibition of NS5A A30T mutant in HCV genotype 3a infected in HuH7 replicon cells assessed as decrease in viral replication after 3 days by RT-PCR method; assay type: cell-based; details: Hepatitis C virus subtype 3a
[22] = target: T1, Nonstructural protein 5A (Hepatitis C virus); experiment: Inhibition of NS5A P32L mutant in HCV genotype 4a infected in HuH7 replicon cells assessed as decrease in viral replication after 3 days by RT-PCR method; assay type: cell-based; details: Hepatitis C virus subtype 4a
[23] = Resistance ratio of EC90 for NS5A in HCV genotype 3a infected in HuH7 replicon cells to EC90 for NS5A in HCV genotype 1a infected in HuH7 replicon cells; assay type: cell-based
[24] = Resistance ratio of EC90 for NS5A L31V mutant in HCV genotype 3a infected in HuH7 replicon cells to EC90 for NS5A in HCV genotype 1a infected in HuH7 replicon cells; assay type: cell-based
[25] = Resistance ratio of EC90 for NS5A in HCV genotype 4a infected in HuH7 replicon cells to EC90 for NS5A in HCV genotype 1a infected in HuH7 replicon cells; assay type: cell-based
[26] = Resistance ratio of EC90 for NS5A P32L mutant in HCV genotype 4a infected in HuH7 replicon cells to EC90 for NS5A in HCV genotype 1a infected in HuH7 replicon cells; assay type: cell-based
[27] = Resistance ratio of EC90 for NS3 D168Y mutant in HCV genotype 1b infected in HuH7 replicon cells to EC90 for NS5A in HCV genotype 1a infected in HuH7 replicon cells

What does the source list for COC(=O)N[C@H](C(=O)N1CCC[C@H]1c1ncc(-c2cc(F)c3c(c2)O[C@@H](c2ccc(C4CC4)s2)n2c-3cc3cc(-c4cnc([C@@H]5CCCN5C(=O)[C@@H](NC(=O)OC)[C@@H]5CCOC(C)(C)C5)[nH]4)ccc32)[nH]1)C(C)C?
EC90 [1]: 4.2 pM; EC90 [2]: 1 to 6.6 pM; EC90 [3]: 6 pM; MRT [4]: 6.5 h; concentration at 24 h [5]: 164 nM; MRT [6]: 10.7 h; EC90 [7]: 2.5 pM; EC90 [8]: 0.33 pM; Ratio [9]: < 1; Ratio [10]: 43; Ratio [11]: 100; Ratio [12]: 28; Ratio [13]: 16; EC90 [14]: 4 pM; EC90 [15]: 1.8 pM; Ratio [16]: 1; Ratio [17]: 1; Ratio [18]: < 1; EC90 [19]: 19 pM; EC90 [20]: 290 pM; EC90 [21]: 3.6 pM; EC90 [22]: 4.4 pM; Ratio [23]: 2; Ratio [24]: 762; Ratio [25]: 2; Ratio [26]: 1; Ratio [27]: < 1
